# Experimental data from ChEMBL document CHEMBL2177062, “Bile acid-based 1,2,4-trioxanes: synthesis and antimalarial assessment” (J Med Chem, 2012).
# Calls of active or inactive are those of the source. No cut-off for these calls is given here.
# Test system: Plasmodium yoelii nigeriensis
# Experiment: Antimalarial activity in multidrug-resistant Plasmodium yoelii nigeriensis infected Swiss mouse assessed as disease cure at 96 mg/kg, po two devided dose daily for 4 days by 28 day survival assay
# Format: functional
# Details: not given
# In short: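 Swiss mice of either sex (20 2 g) inoculated ip with 1 × 10⁶ MDR P. yoelii nigeriensis (chloroquine-, mefloquine-, halofantrine-resistant) parasites on day 0. Five mice per dose. Oral dosing in groundnut oil (0.1 mL per dose) from day 0 to 3, as two divided doses daily. Thin blood smears on day 4, then twice weekly to day 28. Mice without patent infection by day 28 scored cured; % protection = fraction of mice cured. β-arteether as positive control.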
row,Compound,Activity
1,C=C(c1ccc(Br)cc1)[C@@H]1CO[C@@]2(CC[C@@]3(C)[C@H](CC[C@@H]4[C@@H]3CC[C@]3(C)[C@@H](O)CC[C@@H]43)C2)OO1 (relative stereo; form 1) [listing 1 of 2 here],inactive
2,C=C(c1ccc(Br)cc1)[C@@H]1CO[C@@]2(CC[C@@]3(C)[C@H](CC[C@@H]4[C@@H]3CC[C@]3(C)[C@@H]([C@H](C)C(C)=O)CC[C@@H]43)C2)OO1 (relative stereo; form 1) [listing 1 of 2 here],inactive
3,C=C(c1ccc(Br)cc1)[C@@H]1CO[C@@]2(CC[C@@]3(C)[C@H](CC[C@@H]4[C@@H]3CC[C@]3(C)[C@@H]([C@H](C)CCC(=O)OC)CC[C@@H]43)C2)OO1 (relative stereo; form 1) [listing 1 of 2 here],inactive
4,C=C(c1ccc(Cl)cc1)[C@@H]1CO[C@@]2(CC[C@@]3(C)[C@H](CC[C@@H]4[C@@H]3CC[C@]3(C)[C@@H](C(C)=O)CC[C@@H]43)C2)OO1 (relative stereo; form 1) [listing 1 of 2 here],inactive
5,C=C(c1ccc(Cl)cc1)[C@@H]1CO[C@@]2(CC[C@@]3(C)[C@H](CC[C@@H]4[C@@H]3CC[C@]3(C)[C@@H]([C@H](C)C(C)=O)CC[C@@H]43)C2)OO1 (relative stereo; form 1) [listing 1 of 2 here],inactive
6,C=C(c1ccc(Cl)cc1)[C@@H]1CO[C@@]2(CC[C@@]3(C)[C@H](CC[C@@H]4[C@@H]3CC[C@]3(C)[C@@H]([C@H](C)CCC(=O)OC)CC[C@@H]43)C2)OO1 (relative stereo; form 1) [listing 1 of 2 here],inactive
7,C=C(c1ccc(F)cc1)[C@@H]1CO[C@@]2(CC[C@@]3(C)[C@H](CC[C@@H]4[C@@H]3CC[C@]3(C)[C@@H](O)CC[C@@H]43)C2)OO1 (relative stereo; form 1),inactive
8,C=C(c1ccc(F)cc1)[C@@H]1CO[C@@]2(CC[C@@]3(C)[C@H](CC[C@@H]4[C@@H]3CC[C@]3(C)[C@@H]([C@H](C)C(C)=O)CC[C@@H]43)C2)OO1 (relative stereo; form 1) [listing 1 of 2 here],inactive
9,C=C(c1ccc(F)cc1)[C@@H]1CO[C@@]2(CC[C@@]3(C)[C@H](CC[C@@H]4[C@@H]3CC[C@]3(C)[C@@H]([C@H](C)CCC(=O)OC)CC[C@@H]43)C2)OO1 (relative stereo; form 1) [listing 1 of 2 here],inactive
10,C=C(c1ccccc1)[C@@H]1CO[C@@]2(CC[C@@]3(C)[C@H](CC[C@@H]4[C@@H]3CC[C@]3(C)[C@@H](C(C)=O)CC[C@@H]43)C2)OO1 (relative stereo; form 1) [listing 1 of 2 here],inactive
11,C=C(c1ccccc1)[C@@H]1CO[C@@]2(CC[C@@]3(C)[C@H](CC[C@@H]4[C@@H]3CC[C@]3(C)[C@@H](O)CC[C@@H]43)C2)OO1 (relative stereo; form 1) [listing 1 of 2 here],inactive
12,C=C(c1ccccc1)[C@@H]1CO[C@@]2(CC[C@@]3(C)[C@H](CC[C@@H]4[C@@H]3CC[C@]3(C)[C@@H]([C@H](C)C(C)=O)CC[C@@H]43)C2)OO1 (relative stereo; form 1) [listing 1 of 2 here],inactive
13,C=C(c1ccccc1)[C@@H]1CO[C@@]2(CC[C@@]3(C)[C@H](CC[C@@H]4[C@@H]3CC[C@]3(C)[C@@H]([C@H](C)CCC(=O)OC)CC[C@@H]43)C2)OO1 (relative stereo; form 1) [listing 1 of 2 here],inactive
14,C=C(c1ccc(Br)cc1)[C@@H]1CO[C@@]2(CC[C@@]3(C)[C@H](CC[C@@H]4[C@@H]3CC[C@]3(C)[C@@H](C(C)=O)CC[C@@H]43)C2)OO1 (relative stereo; form 2) [listing 1 of 2 here],inactive
15,C=C(c1ccc(Br)cc1)[C@@H]1CO[C@@]2(CC[C@@]3(C)[C@H](CC[C@@H]4[C@@H]3CC[C@]3(C)[C@@H]([C@H](C)C(C)=O)CC[C@@H]43)C2)OO1 (relative stereo; form 2) [listing 1 of 2 here],inactive
16,C=C(c1ccc(Br)cc1)[C@@H]1CO[C@@]2(CC[C@@]3(C)[C@H](CC[C@@H]4[C@@H]3CC[C@]3(C)[C@@H]([C@H](C)CCC(=O)OC)CC[C@@H]43)C2)OO1 (relative stereo; form 2) [listing 1 of 2 here],inactive
17,C=C(c1ccc(Cl)cc1)[C@@H]1CO[C@@]2(CC[C@@]3(C)[C@H](CC[C@@H]4[C@@H]3CC[C@]3(C)[C@@H]([C@H](C)C(C)=O)CC[C@@H]43)C2)OO1 (relative stereo; form 2) [listing 1 of 2 here],inactive
18,C=C(c1ccc(Cl)cc1)[C@@H]1CO[C@@]2(CC[C@@]3(C)[C@H](CC[C@@H]4[C@@H]3CC[C@]3(C)[C@@H]([C@H](C)CCC(=O)OC)CC[C@@H]43)C2)OO1 (relative stereo; form 2) [listing 1 of 2 here],inactive
19,C=C(c1ccc(F)cc1)[C@@H]1CO[C@@]2(CC[C@@]3(C)[C@H](CC[C@@H]4[C@@H]3CC[C@]3(C)[C@@H]([C@H](C)CCC(=O)OC)CC[C@@H]43)C2)OO1 (relative stereo; form 2) [listing 1 of 2 here],inactive
20,C=C(c1ccccc1)[C@@H]1CO[C@@]2(CC[C@@]3(C)[C@H](CC[C@@H]4[C@@H]3CC[C@]3(C)[C@@H]([C@H](C)CCC(=O)OC)CC[C@@H]43)C2)OO1 (relative stereo; form 2),inactive

# Test system: Plasmodium yoelii nigeriensis
# Experiment: Antimalarial activity in multidrug-resistant Plasmodium yoelii nigeriensis infected Swiss mouse assessed as suppression of parasitaemia at 96 mg/kg, po two devided dose daily for 4 days
# Format: functional
# Details: 96 mg/kg
# In short: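 Swiss mice of either sex (20 2 g) inoculated ip with 1 × 10⁶ MDR P. yoelii nigeriensis parasites on day 0. Five mice per dose, given oral doses in groundnut oil from day 0 to 3, twice daily. Parasitaemia read from thin blood smears on day 4. Suppression = [(C − T)/C] × 100 versus untreated controls. 100% means no parasites seen in 50 oil-immersion fields.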
row,Compound,Activity
1,C=C(c1ccc(Cl)cc1)[C@@H]1CO[C@@]2(CC[C@@]3(C)[C@H](CC[C@@H]4[C@@H]3CC[C@]3(C)[C@@H]([C@H](C)CCC(=O)OC)CC[C@@H]43)C2)OO1 (relative stereo; form 1) [listing 2 of 2 here],56.02%
2,C=C(c1ccccc1)[C@@H]1CO[C@@]2(CC[C@@]3(C)[C@H](CC[C@@H]4[C@@H]3CC[C@]3(C)[C@@H](O)CC[C@@H]43)C2)OO1 (relative stereo; form 1) [listing 2 of 2 here],69.36%
3,C=C(c1ccc(Br)cc1)[C@@H]1CO[C@@]2(CC[C@@]3(C)[C@H](CC[C@@H]4[C@@H]3CC[C@]3(C)[C@@H](O)CC[C@@H]43)C2)OO1 (relative stereo; form 1) [listing 2 of 2 here],76.52%
4,C=C(c1ccc(Cl)cc1)[C@@H]1CO[C@@]2(CC[C@@]3(C)[C@H](CC[C@@H]4[C@@H]3CC[C@]3(C)[C@@H]([C@H](C)C(C)=O)CC[C@@H]43)C2)OO1 (relative stereo; form 1) [listing 2 of 2 here],100%
5,C=C(c1ccc(Br)cc1)[C@@H]1CO[C@@]2(CC[C@@]3(C)[C@H](CC[C@@H]4[C@@H]3CC[C@]3(C)[C@@H]([C@H](C)C(C)=O)CC[C@@H]43)C2)OO1 (relative stereo; form 1) [listing 2 of 2 here],56.73%
6,C=C(c1ccccc1)[C@@H]1CO[C@@]2(CC[C@@]3(C)[C@H](CC[C@@H]4[C@@H]3CC[C@]3(C)[C@@H](C(C)=O)CC[C@@H]43)C2)OO1 (relative stereo; form 1) [listing 2 of 2 here],79.89%
7,C=C(c1ccc(Cl)cc1)[C@@H]1CO[C@@]2(CC[C@@]3(C)[C@H](CC[C@@H]4[C@@H]3CC[C@]3(C)[C@@H](C(C)=O)CC[C@@H]43)C2)OO1 (relative stereo; form 1) [listing 2 of 2 here],90.98%
8,C=C(c1ccc(F)cc1)[C@@H]1CO[C@@]2(CC[C@@]3(C)[C@H](CC[C@@H]4[C@@H]3CC[C@]3(C)[C@@H]([C@H](C)CCC(=O)OC)CC[C@@H]43)C2)OO1 (relative stereo; form 1) [listing 2 of 2 here],45.31%
9,C=C(c1ccc(Br)cc1)[C@@H]1CO[C@@]2(CC[C@@]3(C)[C@H](CC[C@@H]4[C@@H]3CC[C@]3(C)[C@@H]([C@H](C)CCC(=O)OC)CC[C@@H]43)C2)OO1 (relative stereo; form 1) [listing 2 of 2 here],64.31%
10,C=C(c1ccccc1)[C@@H]1CO[C@@]2(CC[C@@]3(C)[C@H](CC[C@@H]4[C@@H]3CC[C@]3(C)[C@@H]([C@H](C)C(C)=O)CC[C@@H]43)C2)OO1 (relative stereo; form 1) [listing 2 of 2 here],94.31%
11,C=C(c1ccc(F)cc1)[C@@H]1CO[C@@]2(CC[C@@]3(C)[C@H](CC[C@@H]4[C@@H]3CC[C@]3(C)[C@@H]([C@H](C)C(C)=O)CC[C@@H]43)C2)OO1 (relative stereo; form 1) [listing 2 of 2 here],86.26%
12,C=C(c1ccccc1)[C@@H]1CO[C@@]2(CC[C@@]3(C)[C@H](CC[C@@H]4[C@@H]3CC[C@]3(C)[C@@H]([C@H](C)CCC(=O)OC)CC[C@@H]43)C2)OO1 (relative stereo; form 1) [listing 2 of 2 here],20.6%
13,C=C(c1ccc(Cl)cc1)[C@@H]1CO[C@@]2(CC[C@@]3(C)[C@H](CC[C@@H]4[C@@H]3CC[C@]3(C)[C@@H]([C@H](C)CCC(=O)OC)CC[C@@H]43)C2)OO1 (relative stereo; form 2) [listing 2 of 2 here],45.23%
14,C=C(c1ccc(Br)cc1)[C@@H]1CO[C@@]2(CC[C@@]3(C)[C@H](CC[C@@H]4[C@@H]3CC[C@]3(C)[C@@H](C(C)=O)CC[C@@H]43)C2)OO1 (relative stereo; form 2) [listing 2 of 2 here],89.78%
15,C=C(c1ccc(Cl)cc1)[C@@H]1CO[C@@]2(CC[C@@]3(C)[C@H](CC[C@@H]4[C@@H]3CC[C@]3(C)[C@@H]([C@H](C)C(C)=O)CC[C@@H]43)C2)OO1 (relative stereo; form 2) [listing 2 of 2 here],34.65%
16,C=C(c1ccc(Br)cc1)[C@@H]1CO[C@@]2(CC[C@@]3(C)[C@H](CC[C@@H]4[C@@H]3CC[C@]3(C)[C@@H]([C@H](C)C(C)=O)CC[C@@H]43)C2)OO1 (relative stereo; form 2) [listing 2 of 2 here],41.83%
17,C=C(c1ccc(F)cc1)[C@@H]1CO[C@@]2(CC[C@@]3(C)[C@H](CC[C@@H]4[C@@H]3CC[C@]3(C)[C@@H]([C@H](C)CCC(=O)OC)CC[C@@H]43)C2)OO1 (relative stereo; form 2) [listing 2 of 2 here],33.13%
18,C=C(c1ccc(Br)cc1)[C@@H]1CO[C@@]2(CC[C@@]3(C)[C@H](CC[C@@H]4[C@@H]3CC[C@]3(C)[C@@H]([C@H](C)CCC(=O)OC)CC[C@@H]43)C2)OO1 (relative stereo; form 2) [listing 2 of 2 here],18.57%
